Compounds with a hit are over-represented: about 4.8% of the library has one in this group of screens.
CSC inhib – cancer stem cell inhibition; cancer stem cell-like cells viability, luminescence; hit rate 1.1% among 300,000; inhibition, % at 7.5 µM; in the data active = inhibition above about 75%; inconclusive = no clear call, values can overlap the other calls; tested in HMLE shEcad cells
XBP1 UPR activ – activators of adaptive arm of unfolded protein response (XBP1) | CHO-XBP1 luciferase reporter, IRE1-XBP1 UPR activation, luminescence; percent of tunicamycin response, DMSO as zero | activation, % at 20 µM | hit rate 0.33% among 330,000 | AID 463104;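 active = versus positive control, 20 µM dose yields 30% or more activation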
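Material – CHO cell line with stable XBP1 luciferase reporter · Buffer or medium – F12 plus 10% FBS · Compound – single point, 20 µM final compound, 1% DMSO · Schedule – 16-18 h cell attachment at 37 °C, then 6 h compound exposure · Signal – Steady-Glo luminescence read · Benchmarks – high control tunicamycin 10 µg/mL final, low control DMSO vehicle only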
CHOP UPR activ – apoptotic UPR (CHOP) activation. activation, % at 10 µM. hit rate 0.34% among 330,000. CHO-CHOP luciferase reporter, luminescence; percent of tunicamycin response over DMSO baseline;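 active = at 10 µM dose, activation of 40% or more, normalized to positive control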
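Test system: CHO-CHOP cells, stable luciferase reporter of PERK-eIF2a-CHOP signalling | Quantity: 500 CHO-CHOP cells per well | Buffer or medium: F12 plus 10% serum | Compound dosing: 10 µM single point, 0.5% DMSO | Schedule: 6 h compound treatment, 37 °C | Signal: Luciferase luminescence | Control set: Tunicamycin high control, DMSO low control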
Beta apoptosis – blocks beta cell apoptosis. INS-1E cytokine-induced death, ATP luminescence, 48 h; percent of positive-control rescue, neutral wells zero. hit rate 0.8% among 300,000. AID 435005. protection from apoptosis, % (test concentration not listed);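 active = Every replicate reaches about 75%, or at least half do and their mean reaches it too, limit read from the data; inconclusive = At least half of replicates reach the limit but their mean does not; inactive = Under half of replicates reach the limit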;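 also: higher means more ATP so stronger rescue from cytokine killing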
SKKanGAS inh – inhibitors of SKKanGAS S. pyogenes growth in kanamycin (SK-promoter or general growth effect); AID 1662; inhibition, % at 7.5 µM; BacTiter-Glo, 6 h; hit rate 1.3% among 300,000;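 active = mean replicate score, as percent of positive control median, at least 50; inconclusive = mean below 50 but one replicate at or above 50; inactive = mean and every replicate below 50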;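 also: strain carries kanamycin resistance gene driven by streptokinase promoter and grows in 40 µg/ml kanamycin; loss of luminescence reflects streptokinase promoter inhibition or plain growth inhibition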
Mdm2 MdmX PPI – disrupts the human Mdm2-MdmX interaction | SaOS-2 split-luciferase Mdm2/MdmX complementation, luminescence | inhibition, % at 8 µM | hit rate 3% among 330,000 | AID 485346;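 active = inhibition of at least 50% at 8 µM in the primary screen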
Target sequence (O15151 whole entry, looked up): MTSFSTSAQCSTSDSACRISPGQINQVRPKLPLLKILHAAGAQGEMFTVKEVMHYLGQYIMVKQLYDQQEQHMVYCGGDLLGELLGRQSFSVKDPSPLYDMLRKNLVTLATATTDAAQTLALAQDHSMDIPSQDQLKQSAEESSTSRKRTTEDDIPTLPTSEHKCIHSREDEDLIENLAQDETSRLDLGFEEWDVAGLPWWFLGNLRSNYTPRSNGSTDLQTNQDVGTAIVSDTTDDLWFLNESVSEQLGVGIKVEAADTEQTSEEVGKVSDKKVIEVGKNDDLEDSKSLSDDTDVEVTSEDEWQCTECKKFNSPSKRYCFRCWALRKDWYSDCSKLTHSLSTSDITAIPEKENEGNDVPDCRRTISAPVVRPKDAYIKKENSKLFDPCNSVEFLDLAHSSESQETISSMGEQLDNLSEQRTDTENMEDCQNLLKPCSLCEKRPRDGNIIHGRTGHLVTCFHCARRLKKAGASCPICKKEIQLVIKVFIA
Target sequence (Q00987 whole entry, looked up): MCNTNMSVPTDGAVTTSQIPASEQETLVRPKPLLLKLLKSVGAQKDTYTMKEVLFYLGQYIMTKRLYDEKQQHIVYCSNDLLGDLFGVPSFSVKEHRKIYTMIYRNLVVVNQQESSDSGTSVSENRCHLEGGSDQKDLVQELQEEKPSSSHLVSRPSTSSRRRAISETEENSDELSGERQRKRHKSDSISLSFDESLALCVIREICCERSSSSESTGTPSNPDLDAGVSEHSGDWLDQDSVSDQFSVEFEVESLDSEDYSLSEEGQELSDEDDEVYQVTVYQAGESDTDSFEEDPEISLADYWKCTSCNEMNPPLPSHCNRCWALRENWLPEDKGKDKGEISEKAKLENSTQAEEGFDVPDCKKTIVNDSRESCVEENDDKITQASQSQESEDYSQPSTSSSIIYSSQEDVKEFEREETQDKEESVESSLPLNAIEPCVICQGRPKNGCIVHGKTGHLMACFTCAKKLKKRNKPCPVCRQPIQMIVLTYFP
Mdm2-MdmX conf – human Mdm2/MdmX binding inhibition, confirmed. shares compounds with Mdm2 MdmX PPI. luminescent assay. inhibition, % at 8 µM. hit rate 55% among 10,000; in the data active = inhibition above about 40%
FLuc counter – full-length luciferase inhibition in Mdm2/MdmX counter-screen; SaOS-2 full-length luciferase counterscreen, luminescence; inhibition, % at 8 µM; shares compounds with Mdm2 MdmX PPI; AID 504607; hit rate 77% among 6,200;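 active = mean inhibition at 8 µM reaching about 37%, which flags the compound as non-specific, limit read from the data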;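 also: p53-null SaOS-2 cells with luciferase driven by a doxycycline-inducible promoter; compound on cells about two nights before reading with doxycycline added after day one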
Of the large screens only hits and unclear results are named; the others gave an inactive call (follow-up assays come after a bar, where shown).

OCCNCCSc1nc(C2CCCCC2)n(-c2ccccc2Cl)n1	none
CC(C)(C)OC(=O)N[C@@H](Cc1ccccc1)c1nnc(S(=O)(=O)Cc2ccccc2)o1	CSC inhib 131, Mdm2 MdmX PPI 100 (no result: SKKanGAS inh) | Mdm2-MdmX conf 70 | FLuc counter inactive
COc1cccc(/C=N/Nc2ccc(S(=O)(=O)O)cc2)c1O	none
C=CC[C@@H](CC(=O)N(CCO)Cc1ccccc1)C(=O)NC[C@@H](OC(=O)[C@@H](CC=C)Cc1ccc(F)cc1)c1ccccc1	Mdm2 MdmX PPI 54.7 (no result: SKKanGAS inh) | Mdm2-MdmX conf inactive
O=C(NC(=S)N1CCCC1)c1ccccc1F	none (no result: SKKanGAS inh)
CC(C)(C)N(NC(=O)Nc1ccc(Cl)c(Cl)c1)C(=O)c1ccccc1	Mdm2 MdmX PPI 86.3 (no result: CSC inhib) | Mdm2-MdmX conf 66.5 | FLuc counter 42.6
Cc1ccc(-n2c(=O)[nH]c3ncccc3c2=O)cc1	none (no result: Beta apoptosis)
CCN1C(=O)C(=Cc2cccc(OC)c2Oc2ccc([N+](=O)[O-])cc2[N+](=O)[O-])SC1=S	CSC inhib 77, Beta apoptosis 99, Mdm2 MdmX PPI 100 | Mdm2-MdmX conf 95 | FLuc counter inactive
CCOc1ccc(NC(=O)CN2CC(c3ccccc3)CC2=O)cc1 (stereo unspecified)	none
CCN1CCN(c2ccc(S(=O)(=O)N3CCOCC3)cc2NC(=O)/C=C/c2ccc([N+](=O)[O-])cc2)CC1	Mdm2 MdmX PPI 99.5 (no result: CSC inhib) | Mdm2-MdmX conf 47.5 | FLuc counter 63.9
Cc1ccc(NC(=O)CSc2nnc(CNC(=O)c3ccco3)o2)cc1Cl	none
CCN1CSC(=S)N(Cc2ccc(OC)cc2)C1	Mdm2 MdmX PPI 69 | Mdm2-MdmX conf inactive
O=C(Cn1c(COc2ccccc2)nc2ccccc21)Nc1cc(Cl)ccc1Cl	Mdm2 MdmX PPI 89.2 | Mdm2-MdmX conf 71.0 | FLuc counter 104.1
Oc1ccc2ccccc2c1C=NCc1cn2ccsc2n1	Mdm2 MdmX PPI 51 | Mdm2-MdmX conf inactive
Cc1[nH]c2ccc(C(=O)N3CCN(c4ccccc4Cl)CC3)cc2c1C	none
O=C(CSc1ncnc2sccc12)NCc1ccc2c(c1)OCO2	none (no result: CSC inhib, SKKanGAS inh)
CN1Cc2cc(C(=O)c3cc(Cl)cc(CSc4ncccn4)c3O)cnc2NC1=O	SKKanGAS inh 50, Mdm2 MdmX PPI 59 | Mdm2-MdmX conf 73 | FLuc counter 89
CC(C)(C)n1nc(-c2ccc(F)cc2)c2c(N)ncnc21	Mdm2 MdmX PPI 59 | Mdm2-MdmX conf 55 | FLuc counter 50
CN(CC(=O)Nc1ccc(Cl)c(C(F)(F)F)c1)C(=O)COC(=O)C1CC2CCCC(C1)C2=O (stereo unspecified)	none (no result: CSC inhib, SKKanGAS inh)
COc1ccc(CNC(=O)CC2C[C@H](C(=O)N3CCOCC3)[C@@]3(C)c4[nH]c5ccccc5c4CCN3C2=O)cc1OC (stereo partly specified)	none (no result: SKKanGAS inh)
COc1cccc(NC(=O)CSc2nnc(-c3cc(C)n(-c4ccccc4)c3C)o2)c1	Mdm2 MdmX PPI 82 | Mdm2-MdmX conf 83 | FLuc counter 59
Oc1ccc(/C=N/Nc2ccc(C(F)(F)F)cn2)cc1	none
COc1cc2c(cc1OC)CN(C(=O)CCOc1ccccc1C)CC2	none (no result: CSC inhib)
Cc1ccc(S(=O)(=O)N2CCN(C(=O)CSC3CCCC3)CC2)c(C)c1	Mdm2 MdmX PPI 55 | Mdm2-MdmX conf inactive
CC(NC(=O)CN1C(=O)NC2(CCCC2)C1=O)c1ccc(Cl)cc1Cl (stereo unspecified)	none (no result: SKKanGAS inh)
COc1cnc(-c2ccccn2)nc1Oc1ccc(Cl)cc1	none
CC(C)C(=O)NNC(=O)CSc1nc(C2CCCCC2)nc2ccccc12	none
COc1cc(OC)c2c(-c3ccccc3)cc(=O)oc2c1C(CCN1CCCC1)c1ccc2c(c1)OCO2 (stereo unspecified)	Mdm2 MdmX PPI 81 | Mdm2-MdmX conf inactive

From PubChem
